The values that follow come from ChEMBL document CHEMBL1134531, “Peptide analogues of a subdominant epitope expressed in ebv-associated tumors: synthesis and immunological activity” (J Med Chem, 2001).

Residues, ends and D or L forms follow the SMILES beside them. *: point of attachment. X3 = OC[C@H]1O[C@H](*)[C@H](O)[C@H](O)[C@@H]1O

Series [1] is described as follows: Half life to evaluate susceptibility to enzymatic hydrolysis by incubating at 37 degree C in human plasma. Format: ADME. Put shortly:
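Peptide (5 mg in acetonitrile/H₂O 1:1, 50 μL) mixed into 0.5 mL heparinized human plasma and incubated at 37 °C for up to 360 min. Ethanol added to stop the reaction, then centrifugation and RP-HPLC of the supernatant. Half-life obtained by least-squares linear regression of log nonapeptide concentration against time, with at least five time points.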

Series [2] can be described thus: Half life to evaluate susceptibility to enzymatic hydrolysis by incubating at 37 degree C in culture medium. Format: ADME. Put shortly: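 Peptide (5 mg in acetonitrile/H₂O 1:1, 50 μL) added to 0.5 mL RPMI containing 10% fetal calf serum and incubated at 37 °C for up to 360 min. Reaction stopped with ethanol and centrifuged, then supernatant analysed by RP-HPLC. T1/2 taken from a least-squares linear regression of log nonapeptide concentration versus time, using at least five points.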

For the molecule `CSCCN(CC(=O)N[C@H](C(=O)O)C(C)C)C(=O)[C@@H](NC(=O)[C@H](CC(C)C)NC(=O)[C@H](CC(C)C)NC(=O)CNC(=O)[C@H](C)NC(=O)[C@H](CC(C)C)NC(=O)[C@@H](N)Cc1ccc(O)cc1)[C@@H](C)O` (HELM PEPTIDE1{Y.L.A.G.L.L.T.[CSCCN(CC(=O)[*:2])[*:1]].V}$$$$V2.0), the half-life (usually the time needed for the level to fall by half in the phase considered) in series [1] was 0.86 h; in series [2] it was over 6 h.
Turning to `CSCC[C@H](NC(=O)[C@@H](NC(=O)[C@H](CC(C)C)NC(=O)[C@H](CC(C)C)NC(=O)CNC(=O)[C@H](C)NC(=O)[C@H](CC(C)C)NC(=O)[C@@H](N)Cc1ccc(O)cc1)[C@@H](C)O)C(=O)N[C@H](CO)C(C)C` (HELM PEPTIDE1{Y.L.A.G.L.L.T.M.[CC(C)[C@@H](CO)N[*:1]]}$$$$V2.0), the results for the half-life in series [1] and in series [2] were 1.66 h and over 6 h, respectively.
For `CSCC[C@H](NC(=O)[C@@H](NC(=O)[C@H](CC(C)C)NC(=O)[C@H](CC(C)C)NC(=O)CNC(=O)[C@H](C)NC(=O)[C@H](CC(C)C)NC(=O)[C@@H](N)Cc1ccc(O)cc1)[C@@H](C)O)C(=O)N(CC(=O)O)C(C)C` (HELM PEPTIDE1{Y.L.A.G.L.L.T.M.[CC(C)N(CC(=O)O)[*:1]]}$$$$V2.0), the half-life in series [1] and in series [2] was over 6 h throughout.
On to `CSCC[C@@H](CN[C@H](C(=O)O)C(C)C)NC(=O)[C@@H](NC(=O)[C@H](CC(C)C)NC(=O)[C@H](CC(C)C)NC(=O)CNC(=O)[C@H](C)NC(=O)[C@H](CC(C)C)NC(=O)[C@@H](N)Cc1ccc(O)cc1)[C@@H](C)O` (HELM PEPTIDE1{Y.L.A.G.L.L.T.[CSCC[C@@H](CN[C@H](C(=O)O)C(C)C)N[*:1]]}$$$$V2.0), for which the half-life in series [1] was 5.07 h; in series [2] it was over 6 h.
Regarding `CSCC[C@@H](NC(=O)[C@@H](NC(=O)[C@H](CC(C)C)NC(=O)[C@H](CC(C)C)NC(=O)CNC(=O)[C@H](C)NC(=O)[C@H](CC(C)C)NC(=O)[C@@H](N)Cc1ccc(O)cc1)[C@@H](C)O)C(=O)N[C@H](C(=O)O)C(C)C`, the half-life in series [1] is 0.597 h; in series [2] it was over 6 h.
For the molecule `CSCC[C@H](NC(=O)[C@@H](NC(=O)[C@H](CC(C)C)NC(=O)[C@H](CC(C)C)NC(=O)CNC(=O)[C@H](C)NC(=O)[C@H](CC(C)C)NC(=O)[C@@H](N)Cc1ccc(O)cc1)[C@@H](C)O)C(=O)N[C@@H](C(=O)O)C(C)C`, the half-life is 4.53 h in series [1] and over 6 h in series [2].
For `CSCC[C@H](NC(=O)[C@@H](NC(=O)[C@H](CC(C)C)NC(=O)[C@H](CC(C)C)NC(=O)CNC(=O)[C@H](C)NC(=O)[C@H](CC(C)C)NC(=O)[C@@H](N)Cc1ccc(O)cc1)[C@@H](C)O)C(=O)N[C@H](C(=O)O)C(C)C` the same measures were 0.212 h and 1.37 h.
With `CSCC[C@H](NC(=O)[C@@H](NC(=O)[C@H](CC(C)C)NC(=O)[C@H](CC(C)C)NC(=O)CNC(=O)[C@H](C)NC(=O)[C@H](CC(C)C)NC(=O)[C@@H](N)Cc1ccc(O)cc1)[C@@H](C)O[C@H]1O[C@H](CO)[C@@H](O)[C@@H](O)[C@H]1O)C(=O)N[C@H](C(=O)O)C(C)C` (H-YLAGLLT(X3)MV-OH), the half-life was 1.01 h in series [1] and over 6 h in series [2].
For `CC(C)C[C@H](NC(=O)CNC(=O)[C@H](C)NC(=O)[C@H](CC(C)C)NC(=O)[C@@H](N)Cc1ccc(O)cc1)C(=O)N[C@@H](CC(C)C)C(=O)N[C@H](C(=O)N[C@@H](CC[S+](C)[O-])C(=O)N[C@H](C(=O)O)C(C)C)[C@@H](C)O` (some centres not stated) (HELM PEPTIDE1{Y.L.A.G.L.L.T.[CS(=O)CC[C@H](N[*:1])C(=O)[*:2]].V}$$$$V2.0), the half-life is 0.522 h in series [1] and 1.56 h in series [2].
Taken in the same sequence, the figures for `CSCC[C@H](NC(=O)[C@@H](NC(=O)[C@H](CC(C)C)NC(=O)[C@H](CC(C)C)NC(=O)CNC(=O)[C@H](C)NC(=O)[C@H](CC(C)C)NC(=O)[C@@H](N)Cc1ccc(O)cc1)[C@@H](C)O)C(=O)N(C)[C@H](C(=O)O)C(C)C` (HELM PEPTIDE1{Y.L.A.G.L.L.T.M.[meV]}$$$$V2.0) were over 6 h and over 6 h.
With H-YLAGLLTMV-NH2, the half-life in series [1] is 0.657 h; in series [2], over 6 h.
